{
  "source": "ChEMBL document CHEMBL4513216",
  "about": "“Probing the Open Global Health Chemical Diversity Library for Multistage-Active Starting Points for Next-Generation Antimalarials” (ACS Infect Dis, 2020)",
  "data": [
    {"experiment": "Toxicity liver stage against HepG2, at 10uM", "type": "cell-based", "parameters": "test concentration 10 uM, cell line HepG2-A16-CD81EGFP", "details": "human, HepG2-A16-CD81EGFP cells; read-out: INHIBITION", "how_it_was_run": "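Uninfected HepG2-A16-CD81EGFP cells, 3 × 10^3 per well, 1536-well, plated on prespotted compound at 10 μM final, parasite-free screening media added to match infected plates; puromycin 10 μM positive, DMSO 0.5% negative; run in parallel with 48 h PbLuc assay at 37 °C, 5% CO2; viability by CellTiter-Glo luminescence, normalized to controls.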", "units": {"cytotoxicity at 10 µM": "%"}, "values": [
      {"molecule": "OC(CNC1CCSCC1)c1cccc(OCc2ccccc2)c1", "note": "(configuration not stated)", "cytotoxicity at 10 µM": 8.22},
      {"molecule": "Cc1ccc(OCC(=O)N2CCN[C@H]3CS(=O)(=O)C[C@H]32)cn1", "cytotoxicity at 10 µM": -2.7},
      {"molecule": "CCn1cc(NC(=O)CN2C(=O)CC(C)(C)c3ccccc32)cn1", "cytotoxicity at 10 µM": -1.7},
      {"molecule": "Cn1cc(CN(C(=O)C2COc3ccccc3C2)C2CC2)cn1", "note": "(configuration not stated)", "cytotoxicity at 10 µM": 1.81},
      {"molecule": "Cc1cccc(CNc2nnc(C(C)C)o2)c1", "cytotoxicity at 10 µM": 12.2},
      {"molecule": "COc1ccc(Cl)cc1CCNC(=O)NCc1ncnn1C", "cytotoxicity at 10 µM": 2.06},
      {"molecule": "COc1ccc(N(c2ccc(C)cc2)c2ccc(C(=O)O)s2)cc1", "cytotoxicity at 10 µM": -3.75},
      {"molecule": "CC(C)Cc1noc(CN(C)C(=O)C2COc3ccccc3C2)n1", "note": "(configuration not stated)", "cytotoxicity at 10 µM": -9.12},
      {"molecule": "Cc1ccsc1C(Cc1ccccc1)NC(=O)CSCC(N)=O", "note": "(configuration not stated)", "cytotoxicity at 10 µM": 8.13},
      {"molecule": "CC(=O)N1CCCC1(C)c1nc(C)no1", "note": "(configuration not stated)", "cytotoxicity at 10 µM": 2.71},
      {"molecule": "CCC1c2ccccc2CCN1C(=O)c1ccc(OC)nn1", "note": "(configuration not stated)", "cytotoxicity at 10 µM": -12.8},
      {"molecule": "COc1ccc(-c2cc(C3CCCCCN3S(=O)(=O)N(C)C)on2)cc1", "note": "(configuration not stated)", "cytotoxicity at 10 µM": 2.24},
      {"molecule": "CCNC(=O)[C@@H]1C[C@H](NC(=O)Cc2ccsc2)CN1Cc1ccc(C)o1", "cytotoxicity at 10 µM": -11.8},
      {"molecule": "Cc1cnc(C(=O)N2CCC(COCc3ccccc3)C2)cn1", "note": "(configuration not stated)", "cytotoxicity at 10 µM": 7.54},
      {"molecule": "Cc1ccc(C(=O)N(CC2CCCO2)c2ccncc2)o1", "note": "(configuration not stated)", "cytotoxicity at 10 µM": -3.08},
      {"molecule": "O=C(O)[C@@H]1CN(Cc2ccc3nsnc3c2)C[C@H]1c1ccncc1", "cytotoxicity at 10 µM": 5.4},
      {"molecule": "CC(CNC(=O)CCCc1ccccn1)c1ccsc1", "note": "(configuration not stated)", "cytotoxicity at 10 µM": 7.42},
      {"molecule": "COc1c(Br)c(C(=O)NC2CCCCC2)nn1C", "cytotoxicity at 10 µM": 6.94},
      {"molecule": "COCC(=O)NC(C)Cc1cccc(OC)c1", "note": "(configuration not stated)", "cytotoxicity at 10 µM": -10.6},
      {"molecule": "CCC(C)(C)NC(=O)c1ccc(NC(=O)NCc2cc(C)on2)cc1", "cytotoxicity at 10 µM": -1.84},
      {"molecule": "Cc1noc(C)c1CN1CCC2(CC1)CCN(C(=O)c1cscn1)C2", "cytotoxicity at 10 µM": 1.21},
      {"molecule": "CS(=O)(=O)c1ccc(CN2CCCCC2c2cccc(F)c2)cc1", "note": "(configuration not stated)", "cytotoxicity at 10 µM": -17.4},
      {"molecule": "Cc1noc(C)c1CN1CC[C@H]2OCC[C@@]2(C(=O)NC2CCCC2)C1", "cytotoxicity at 10 µM": -75.7},
      {"molecule": "Cc1cnn(CC2CN(Cc3nc4ccccc4nc3C)CCO2)c1", "note": "(configuration not stated)", "cytotoxicity at 10 µM": -4.02},
      {"molecule": "CC(=O)NCc1cc2n(n1)CCN(Cc1cccc(Cl)c1F)C2", "cytotoxicity at 10 µM": 7.65},
      {"molecule": "COC(=O)c1ccc2ccn(CC3CCCO3)c(=O)c2c1", "note": "(configuration not stated)", "cytotoxicity at 10 µM": -15.8},
      {"molecule": "COCCNC(=O)N1CCN(c2cc(F)ccc2F)CC1", "cytotoxicity at 10 µM": -5.95},
      {"molecule": "CSc1cccc(CN(C)C(=O)Cn2ncc(N(C)C)cc2=O)c1", "cytotoxicity at 10 µM": 0.0849},
      {"molecule": "O=C(CCc1cccnc1)N1CCC2(CCN(CC3CCCC3)C2)C1", "note": "(configuration not stated)", "cytotoxicity at 10 µM": 3.82},
      {"molecule": "CCC(=O)N1CCC(c2nc3ccc(NC(C)C)cn3n2)CC1", "cytotoxicity at 10 µM": -10.2},
      {"molecule": "CC(=O)NC[C@H]1COCc2nc3cc(S(C)(=O)=O)ccc3n21", "cytotoxicity at 10 µM": 0.722},
      {"molecule": "O=C(NCC(F)F)c1ccc(S(=O)(=O)NCCc2cn[nH]c2)cc1", "cytotoxicity at 10 µM": 5.5},
      {"molecule": "Cc1cc(C)c(-n2cc(CCO)cn2)cc1C", "cytotoxicity at 10 µM": 0.334},
      {"molecule": "CC1(C)CNC(=O)c2nc(-c3nnc(-c4ccccc4)[nH]3)[nH]c2C1", "cytotoxicity at 10 µM": -5.79},
      {"molecule": "CCCC(C)N(C)C(=O)c1nc(S(C)(=O)=O)n2ccccc12", "note": "(configuration not stated)", "cytotoxicity at 10 µM": -8.16},
      {"molecule": "COc1ccnc(N2CCN(C(C)c3nc(C)no3)CC2)n1", "note": "(configuration not stated)", "cytotoxicity at 10 µM": -1.33},
      {"molecule": "Cc1cc(N(Cc2ccccn2)C2CC2)n2nc(C(F)(F)F)nc2n1", "cytotoxicity at 10 µM": -5.83},
      {"molecule": "Cc1cc(F)ccc1S(=O)(=O)NCc1cccc(C(=O)N2CCCC2)c1", "cytotoxicity at 10 µM": -1.2},
      {"molecule": "CSCc1cc(F)ccc1CNCc1ccncc1", "cytotoxicity at 10 µM": -7.53},
      {"molecule": "CC(=O)N1CCC(C)(c2cc(C(=O)NCC(C)(C)C)nc(C)n2)CC1", "cytotoxicity at 10 µM": 6.93},
      {"molecule": "Cc1nn(C)c(C)c1CC(=O)N1CCCC(CNS(C)(=O)=O)C1", "note": "(configuration not stated)", "cytotoxicity at 10 µM": 3.3},
      {"molecule": "O=C(NCCSCc1ccc(Br)s1)C1CCCN(c2cnccn2)C1", "note": "(configuration not stated)", "cytotoxicity at 10 µM": 5.34},
      {"molecule": "CCOCCCC(=O)NCCC(=O)N1CCN(c2ccccn2)CC1", "cytotoxicity at 10 µM": -4.76},
      {"molecule": "CC(=O)N1CCC2(CC1)CNc1ccc(F)cc12", "cytotoxicity at 10 µM": 1.63},
      {"molecule": "Cc1nc([C@@H]2C[C@H]3CN(Cc4ccc5c(c4)OCO5)C[C@H]3O2)no1", "cytotoxicity at 10 µM": -115},
      {"molecule": "CC1CCCCN1C(=O)c1nc2c(n1C(C)C)CCN(C)C2", "note": "(configuration not stated)", "cytotoxicity at 10 µM": 18.2},
      {"molecule": "CCc1nccc(CN2CCC(CNC(=O)c3occc3C)C2)n1", "note": "(configuration not stated)", "cytotoxicity at 10 µM": 6.95},
      {"molecule": "CC(=O)N1CCC(N2CCOC[C@H]2c2nc(C(C)(C)C)c[nH]2)CC1", "cytotoxicity at 10 µM": 6.51},
      {"molecule": "c1ccc(-n2ccc(CNCC3CCCN3c3cccnn3)n2)cc1", "note": "(configuration not stated)", "cytotoxicity at 10 µM": -10.2},
      {"molecule": "O=C(NCCn1ccnc1-c1cc2n(n1)CCCNC2)c1ccncc1", "cytotoxicity at 10 µM": -1.84},
      {"molecule": "Cc1ccc(C(=O)Nc2cc(C(C)C)n[nH]2)cn1", "cytotoxicity at 10 µM": 55.8},
      {"molecule": "CC(c1ccccc1)N(C)C(=O)CN1CCN(c2cnccn2)CC1", "note": "(configuration not stated)", "cytotoxicity at 10 µM": 3.96},
      {"molecule": "COC[C@H]1CCC[C@]12CN(S(=O)(=O)c1cccs1)CCO2", "cytotoxicity at 10 µM": -1.34},
      {"molecule": "Cc1ccccc1-c1cncc(C2CCN(CC(=O)N(C)C)CC2)n1", "cytotoxicity at 10 µM": -12.5},
      {"molecule": "O=C1NC2(CCc3ccccc31)CCN(Cc1cccnc1)C2", "note": "(configuration not stated)", "cytotoxicity at 10 µM": 0.9},
      {"molecule": "O=C(NC1CC1)[C@H]1C[C@H]2OCC[C@H]2N(Cc2ccc3ccccc3n2)C1", "cytotoxicity at 10 µM": -62.6},
      {"molecule": "CCCn1nnnc1CSc1nccn1C", "cytotoxicity at 10 µM": -3.39},
      {"molecule": "CC(C)(C)c1nc(CN(Cc2ccccc2Cl)C2CCCC2)no1", "cytotoxicity at 10 µM": 3.25},
      {"molecule": "CC(C)NC(=O)CCNC(=O)Nc1cccc(-c2nccn2C)c1", "cytotoxicity at 10 µM": -1.39},
      {"molecule": "CCOCC1CN(C(=O)Cc2ccccn2)Cc2c1cnn2C", "note": "(configuration not stated)", "cytotoxicity at 10 µM": -72},
      {"molecule": "Cn1cc(N2CCC3(CCCN(Cc4ccc(F)cc4)C3)C2=O)cn1", "note": "(configuration not stated)", "cytotoxicity at 10 µM": -73.4},
      {"molecule": "COc1cc(-c2cc(C3CCOC3)c(C#N)c(N)n2)ccc1O", "note": "(configuration not stated)", "cytotoxicity at 10 µM": -0.412},
      {"molecule": "CCN(CC1CCOC1)C(=O)NCc1ccc(-n2cncn2)nc1", "note": "(configuration not stated)", "cytotoxicity at 10 µM": 0.0529},
      {"molecule": "CN(Cc1cccc(F)c1)C(=O)CN1CCCCC1Cn1cncn1", "note": "(configuration not stated)", "cytotoxicity at 10 µM": -8.25},
      {"molecule": "Cc1ccc(CN(C)c2nccc(-c3cn(C)nc3C)n2)o1", "cytotoxicity at 10 µM": 4.17},
      {"molecule": "CN(c1ccc(OCc2cnc(Cl)s2)cc1)S(C)(=O)=O", "cytotoxicity at 10 µM": 0.867},
      {"molecule": "CS(=O)(=O)N1CCCC(Cc2cnc(Br)cn2)C1", "note": "(configuration not stated)", "cytotoxicity at 10 µM": 17.3},
      {"molecule": "CCc1cnc(NCC(C)Oc2cccnc2)nc1", "note": "(configuration not stated)", "cytotoxicity at 10 µM": 0.977},
      {"molecule": "Cc1cc(C(=O)N2CCCCC2c2nc(C)cs2)[nH]n1", "note": "(configuration not stated)", "cytotoxicity at 10 µM": -8.13},
      {"molecule": "Cc1ccc(C(C(=O)N2CC(c3ccccn3)C2)N(C)C)cc1", "note": "(configuration not stated)", "cytotoxicity at 10 µM": -9.82},
      {"molecule": "COCC(=O)N1Cc2nccn2CC(Cn2ncccc2=O)C1", "note": "(configuration not stated)", "cytotoxicity at 10 µM": 5.23},
      {"molecule": "Cc1ccnn1CC(=O)N(C)Cc1cnn(-c2ccccc2)c1", "cytotoxicity at 10 µM": 9},
      {"molecule": "O=C(c1ccc(=O)[nH]n1)N1CCc2ccccc21", "cytotoxicity at 10 µM": 37.9},
      {"molecule": "CC(C)c1noc(CNC2CCCN(Cc3noc(C4CC4)n3)C2)n1", "note": "(configuration not stated)", "cytotoxicity at 10 µM": -3.19},
      {"molecule": "CCC[C@@H]1CN(C(=O)c2cc3ccccc3cc2O)C[C@H]1N(C)C", "cytotoxicity at 10 µM": -10.2},
      {"molecule": "CC(NCCN1CCC(N(C)C)CC1)c1ccc(Cl)s1", "note": "(configuration not stated)", "cytotoxicity at 10 µM": 25.9},
      {"molecule": "CCOC(=O)c1cnn(-c2cc(Oc3cc(C)ccc3C)ncn2)c1N", "cytotoxicity at 10 µM": 11.3},
      {"molecule": "Cc1cccnc1C(=O)N1CCCCC1c1[nH]ncc1S(C)(=O)=O", "note": "(configuration not stated)", "cytotoxicity at 10 µM": 5.92},
      {"molecule": "O=C(NC1CCCC1)O[C@H]1COCCN(c2nc3ccccc3s2)C1", "cytotoxicity at 10 µM": -0.655},
      {"molecule": "CC(C)[C@@H]1CN(c2ccc(C(F)(F)F)cn2)C[C@H]1NS(C)(=O)=O", "cytotoxicity at 10 µM": 8.46},
      {"molecule": "Fc1cnc(N2CCCC3(CCN(Cc4ccco4)C3)C2)nc1", "note": "(configuration not stated)", "cytotoxicity at 10 µM": -84.9},
      {"molecule": "O=C(NC1CCN(c2ccccc2OC(F)F)C1)c1cccnc1", "note": "(configuration not stated)", "cytotoxicity at 10 µM": 6.89}
    ]}
  ]
}
